According to ChEMBL document CHEMBL1158591, “Discovery of 2-chloro-N-((4,4-difluoro-1-hydroxycyclohexyl)methyl)-5-(5-fluoropyrimidin-2-yl)benzamide as a potent and CNS penetrable P2X7 receptor antagonist” (Bioorg Med Chem Lett, 2010):

Key:
Type in all cases: ADME, organism-based
[1] = Ratio of drug level in brain to plasma in iv dosed Sprague-Dawley rat; conditions: brain and plasma
How it was run: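 Male Sprague Dawley rats given a steady-state IV infusion. Ratio is compound concentration in brain over that in plasma.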

[2] = Oral bioavailability in Sprague-Dawley rat at 1 mg/kg, po; conditions: in vivo
How it was run: (§1)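 Male Sprague Dawley rats, IV/PO crossover pharmacokinetics, dosed at 1 mpk by each route.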

[3] = system: Rattus norvegicus; test: Volume of distribution at steady state in Sprague-Dawley rat at 1 mg/kg, iv and po; parameters: dose 1 mg/kg; conditions: in vivo; how it was run: as §1

A Kp [1] of 1.3, a bioavailability [2] of 84% and a Vdss [3] of 1.3 L/kg were found for `O=C(NCC1(O)CCC(F)(F)CC1)c1cc(-c2ncc(F)cn2)ccc1Cl` in this work.

A Kp [1] of 0.7, a bioavailability [2] of 35% and a Vdss [3] of 0.9 L/kg were found for `O=C(NCC1(O)CCCCCC1)c1cc(-c2ncc(F)cn2)ccc1Cl` in this work.
